Drawing on the array DNA melting data of Ke et al. (doi:10.1101/2024.01.08.574731), this text covers folding enthalpy and Tm for 37 sequences.

Data set [1] can be described thus: folding enthalpy; higher = less favourable; fluorescence melt of hairpins on a sequencing array, two-state fit. Conditions: sodium 0.088 M. In short, it runs like this:
(§1)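 Melting temperature and folding enthalpy were obtained by bootstrapped two-state fitting. Fits used Cy3 fluorescence of library hairpins with annealed Cy3 and quencher oligos on a sequenced MiSeq flow cell, imaged in 50 mM Na-HEPES pH 8.0, 25 mM NaCl in 2.5 °C steps up to 60 °C and normalised to pre-quench Cy3 and control constructs. Four replicates were combined by inverse-variance weighting, and fitted temperatures were raised by 9.35 °C to match UV melts.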

Data set [2] is described as follows: melting temperature; fluorescence melt of hairpins on a sequencing array, two-state fit, raised by 9.35 °C to match UV melts. Conditions: sodium 0.088 M. In short, it runs like this:
as §1

Consider GCAGCGGGAAACCGCCAC (..((((....))))..), for which the folding enthalpy in data set [1] was -8.97 kcal/mol. For the same sequence, the Tm in data set [2] is 29.8 °C.
In the case of GCAGCTGGAAACAGCCAC (..((((....))))..), the folding enthalpy in data set [1] was -10.6 kcal/mol. The Tm in data set [2] stood at 31 °C.
In the same order, the values of GCAGGACCGAAAGGTTGC (((..(((....)))))) are -20.7 kcal/mol and 44.8 °C.
Consider GCAGGACGAAAGTCTTGC (((.(((....))).))), for which the folding enthalpy in data set [1] is -41.5 kcal/mol. In addition, the Tm in data set [2] was determined as 58.5 °C.
For GCAGGAGGAAACTTCTGC ((((.((....)).)))) the same measures were -39.5 kcal/mol and 49.9 °C.
In the same order, the values of GCAGGCGAAAGCCGATGC ((((((....)))..))) are -13.3 kcal/mol and 53.9 °C.
For GCAGGCGAAAGCCGGTGC ((((((....)))..))) the same measures were -14.5 kcal/mol and 53.8 °C.
As to GCAGGCGGAAACACCTGC (((((.(....).))))), in data set [1], the folding enthalpy was -48.9 kcal/mol. Besides, the Tm in data set [2] was determined as 54.1 °C.
In the same order, the values of GCAGGCGGAAACGCCCGC ((.((((....)))).)) are -15.8 kcal/mol and 59.3 °C.
For GCAGGCGGAAACGCCTAC (.(((((....))))).) the same measures were -9.53 kcal/mol and 43.9 °C.
For GCAGGCGGAAACGCTTGC (((.(((....))).))) the same measures were -38.5 kcal/mol and 62.1 °C.
Consider GCAGGCTCGAAAGAGTGC (((..(((....)))))), for which the folding enthalpy in data set [1] is -19.8 kcal/mol. In data set [2], the Tm was found to be 36.6 °C.
For GCAGGGCGAAAGCACCGC ((.(.((....)).).)) the same measures were -16 kcal/mol and 57.7 °C.
GCAGGGCGAAAGCCTGGC ((..(((....)))..)): the folding enthalpy in data set [1] was -20.2 kcal/mol. Also, the Tm in data set [2] was 59.8 °C.
In the same order, the values of GCAGGGCGAAAGCGGTGC (((..((....))..))) are -21.4 kcal/mol and 52.8 °C.
For GCAGGGCGAAAGCGTTGC (((..((....))..))) the same measures were -19.1 kcal/mol and 54.1 °C.
In the same order, the values of GCAGGGCGAAAGCTTTGC (((..((....))..))) are -19.8 kcal/mol and 50.7 °C.
Turning to GCAGGGGGAAACCCCCGC ((.((((....)))).)), the folding enthalpy in data set [1] is -14.5 kcal/mol. In data set [2], the Tm was found to be 61.6 °C.
Consider GCAGGGTCGAAAGACTGC (((..(((....)))))), for which, in data set [1], the folding enthalpy is -23.4 kcal/mol. Further, in data set [2], the Tm amounted to 45.8 °C.
For GCAGGTACGAAAGTATGC (((..(((....)))))) the same measures were -18 kcal/mol and 33.9 °C.
For GCAGGTCGAAAGACTGC (((.(((....)))))), the folding enthalpy in data set [1] is -29.8 kcal/mol. In addition, the Tm in data set [2] is 55.9 °C.
For GCAGGTGGAAACACCTAC (.(((((....))))).) the same measures were -15.4 kcal/mol and 39.3 °C.
For GCAGTACGAAAGTAATGC (((.(((....))).))) the same measures were -40 kcal/mol and 55.4 °C.
For GCAGTAGGAAACTGCTGC ((((.((....)).)))) the same measures were -31 kcal/mol and 57 °C.
GCAGTCGAAAGACATGC ((((((....))).))): the folding enthalpy in data set [1] is -24.1 kcal/mol. Also, in data set [2], the Tm came out at 51.5 °C.
For GCAGTCGAAAGACATTGC ((((((....)))..))) the same measures were -17.1 kcal/mol and 38.1 °C.
Turning to GCAGTCGGAAACAACTGC (((((.(....).))))), the folding enthalpy in data set [1] was -32.9 kcal/mol. Moreover, in data set [2], the Tm came out at 46.1 °C.
On to GCAGTGCGAAAGCAAGGC ((..(((....)))..)), for which the folding enthalpy in data set [1] was -16.1 kcal/mol. In addition, in data set [2], the Tm came to 56.7 °C.
Turning to GCAGTGCGAAAGCCCAGC ((.(.((....)).).)), the folding enthalpy in data set [1] is -15.4 kcal/mol. Further, in data set [2], the Tm amounted to 38 °C.
In the same order, the values of GCAGTGCGAAAGCCGTGC (((..((....))..))) are -21.1 kcal/mol and 46.4 °C.
For GCAGTGCGAAAGCCTTGC (((..((....))..))) the same measures were -15.2 kcal/mol and 47.6 °C.
As for GCAGTGCGAAAGCTGTGC (((..((....))..))), the folding enthalpy in data set [1] is -19.4 kcal/mol. Further, in data set [2], the Tm was 50.2 °C.
In the same order, the values of GCAGTGCGAAAGCTTTGC (((..((....))..))) are -14 kcal/mol and 51.2 °C.
For GCAGTGGGAAACCACTAC (.(((((....))))).) the same measures were -12.9 kcal/mol and 41.1 °C.
Consider GCAGTGGGAAACCGTTGC (((..((....))..))), for which the folding enthalpy in data set [1] was -19.4 kcal/mol. Also, the Tm in data set [2] stood at 38.1 °C.
In the same order, the values of GCAGTGGGAAACTGCTGC ((((..(....)..)))) are -27.6 kcal/mol and 58.1 °C.
As for GCAGTGTCGAAAGACTGC (((..(((....)))))), the folding enthalpy in data set [1] was -23 kcal/mol. In addition, in data set [2], the Tm was 48.3 °C.
